Results: ChEMBL document CHEMBL3120066, “Discovery of a novel class of potent HCV NS4B inhibitors: SAR studies on piperazinone derivatives” (J Med Chem, 2014)

tested on: Hepatitis C virus; assay: Antiviral activity against HCV1b infected in clone A and ET-lunet cells assessed as inhibition of viral replication after 4 days by RT-PCR analysis; assay type: functional, organism-based, Hepacivirus hominis; settings: genotype 1b, 96 h
Summary of the method: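 Run in HCV genotype 1a and 1b replicon cells; each reported value is the mean of n = 2 independent determinations.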

SMILES	EC90 [nM]	EC50 [nM]
CC[C@H]1C(=O)N[C@@H](CC(C)C)CN1C(=O)[C@@H]1C[C@H]1c1ccccc1	> 10000	–
CC(C)C[C@H]1C(=O)N[C@@H](c2ccsc2Cl)CN1C(=O)c1cc(-c2ccc(F)cc2)on1	4	–
CC(C)C[C@H]1C(=O)N[C@@H](CN(C)C)CN1C(=O)c1cc(-c2ccc(F)cc2)on1	2740	–
Cc1ccsc1[C@H]1CN(C(=O)c2cc(-c3ccc(F)cc3)on2)[C@@H](CC(C)C)C(=O)N1	680	–
CC(C)C[C@H]1C(=O)N[C@@H](C2CC2)CN1C(=O)c1cc(-c2ccc(F)cc2)on1	1100	–
CC(C)C[C@H]1C(=O)N[C@@H](c2ccsc2)CN1C(=O)c1cc(-c2ccc(F)cc2)on1	26	–
CC(C)C[C@H]1CN(C(=O)[C@@H]2C[C@H]2c2ccccc2)[C@@H](CC(C)C)C(=O)N1C	8800	–
CC(C)C[C@H]1C(=O)N[C@@H](C(C)(C)C)CN1C(=O)c1cc(-c2ccc(F)cc2)on1	1800	–
CCc1cc2c(cc1F)c(C#N)c(-c1ccc(S(=O)(=O)N[C@@H](C)C(F)(F)F)cn1)n2-c1ncccn1	–	1.7
Cc1ccc([C@H]2CN(C(=O)c3cc(-c4ccc(F)cc4)on3)[C@@H](CC(C)C)C(=O)N2)s1	180	–
CC[C@H](C)[C@H]1CN(C(=O)[C@@H]2C[C@H]2c2ccccc2)[C@@H](CC(C)C)C(=O)N1	> 10000	–
CCC[C@H]1CN(C(=O)c2cc(-c3ccc(F)cc3)on2)[C@@H](CC(C)C)C(=O)N1	100	–
COC[C@H]1CN(C(=O)c2cc(-c3ccc(F)cc3)on2)[C@@H](CC(C)C)C(=O)N1	> 10000	–
CC(C)C[C@H]1C(=O)N[C@@H](c2ncco2)CN1C(=O)c1cc(-c2ccc(F)cc2)on1	> 10000	–
Cc1ccc([C@H]2CN(C(=O)c3cc(-c4ccc(F)cc4)on3)[C@@H](CC(C)C)C(=O)N2)cc1	760	–
CSCC[C@H]1CN(C(=O)c2cc(-c3ccc(F)cc3)on2)[C@@H](CC(C)C)C(=O)N1	390	–

More lines, now with the values ahead:

EC90 [nM]	EC50 [nM]	SMILES
> 10000	–	CC(C)C[C@H]1CN(C(=O)c2cccc(-c3ccccc3)c2)[C@@H](CC(C)C)C(=O)N1
2000	–	CC(C)C[C@H]1C(=O)N[C@@H](CC(C)(C)C)CN1C(=O)c1cc(-c2ccc(F)cc2)on1
3200	–	CC(C)C[C@H]1CN(C(=O)C#Cc2ccccc2)[C@@H](CC(C)C)C(=O)N1
> 5800	–	CC(C)C[C@H]1CN(C(=O)c2ccc(-c3ccccc3)o2)[C@@H](CC(C)C)C(=O)N1
2600	–	CC(C)C[C@H]1CN(C(=O)c2cc(-c3ccc([N+](=O)[O-])cc3)on2)[C@@H](CC(C)C)C(=O)N1
680	–	CC(C)C[C@H]1CN(C(=O)c2cc(-c3ccc(F)cc3F)on2)[C@@H](CC(C)C)C(=O)N1
470	–	CC(C)C[C@H]1CN(C(=O)c2cc(-c3ccc(Br)cc3)on2)[C@@H](CC(C)C)C(=O)N1
> 10000	–	COC(=O)c1ccc(/C=C/C(=O)N2C[C@H](CC(C)C)NC(=O)[C@@H]2CC(C)C)cc1
> 10000	–	CC(C)C[C@H]1CN(C(=O)c2c[nH]c(-c3ccccc3)n2)[C@@H](CC(C)C)C(=O)N1
> 10000	–	CC(C)C[C@H]1CN(C(=O)c2cc(-c3ccc(N(C)C)cc3)on2)[C@@H](CC(C)C)C(=O)N1
1100	–	CC(C)C[C@H]1CN(C(=O)c2cc(-c3ccccc3)on2)[C@@H](CC(C)C)C(=O)N1
> 10000	–	CC(C)C[C@H]1CN(C(=O)/C=C/c2ccc([N+](=O)[O-])cc2)[C@@H](CC(C)C)C(=O)N1
7800	–	CC(C)C[C@H]1CN(C(=O)/C=C/c2ccc(Br)cc2)[C@@H](CC(C)C)C(=O)N1
> 10000	–	CC(C)C[C@H]1CN(C(=O)/C=C/c2ccc(N(C)C)cc2)[C@@H](CC(C)C)C(=O)N1
1540	–	Cc1ccc(-c2cc(C(=O)N3C[C@H](CC(C)C)NC(=O)[C@@H]3CC(C)C)no2)cc1
> 10000	–	CC(C)C[C@H]1CN(C(=O)/C=C/c2ccc(S(C)(=O)=O)cc2)[C@@H](CC(C)C)C(=O)N1
290	–	CC(C)C[C@H]1CN(C(=O)c2cc(-c3ccc(Cl)cc3)on2)[C@@H](CC(C)C)C(=O)N1
1500	–	CC(C)C[C@H]1CN(C(=O)/C=C/c2ccc(F)cc2F)[C@@H](CC(C)C)C(=O)N1
